Screens deposited in PubChem by Broad Institute.
Rows were chosen to be rich in hits. Some 3.2% of all compounds tested hit in one or more screens of this group.
rRNA inh HTS: reduced GFP signal of wild-type E. coli, primary screen, bacterial rRNA inhibitor project, GFP/RFP fluorescence, OD600, single point | E. coli WT GFP vs humanized-ribosome RFP mutants, 24 h; stronger effect = lower value; DMSO median 0, no signal -100 | GFP signal change (wild-type ribosome), % (no concentration beside the values) | 350,000 compounds, 1.6% hits | AID 720706, 2013;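 active = significant combined selectivity score with lowered wild-type GFP, culture density cut under 30%, mutant RFP and density less affected; inactive = any of these conditions unmet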
PfHsp90 yeast 2: growth inhibition of PfHsp90-expressing yeast, primary screen, antimalarial PfHsp90 inhibitor project, S. cerevisiae, BacTiter-Glo luminescence, single point, set 2; BacTiter-Glo ATP, 48 h; yeast lacking PDR1 and PDR3 efflux regulators; inhibition, % at 9.4 µM; 310,000 compounds, 0.32% hits;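 active = every replicate shows inhibition above about 80%, whatever the replicate mean, limit read from the data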;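 note: 0% = DMSO neutral controls and 100% = 20 µM radicicol positive controls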
AF4-AF9 inh: inhibitors of AF4 peptide binding to AF9, primary screen, biochemical, AlphaScreen, biotin-AF4 peptide, FLAG-AF9, single point; Protein AF-9 (Homo sapiens), P42568; inhibition, % at 10 µM; 350,000 compounds, 0.47% hits;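 active = every replicate reaching a set inhibition limit, whatever the replicate mean, cut at about 25% in these data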;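 note: 0% = plate neutral control median and 100% = total signal loss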
Target sequence (P42568 whole entry, looked up): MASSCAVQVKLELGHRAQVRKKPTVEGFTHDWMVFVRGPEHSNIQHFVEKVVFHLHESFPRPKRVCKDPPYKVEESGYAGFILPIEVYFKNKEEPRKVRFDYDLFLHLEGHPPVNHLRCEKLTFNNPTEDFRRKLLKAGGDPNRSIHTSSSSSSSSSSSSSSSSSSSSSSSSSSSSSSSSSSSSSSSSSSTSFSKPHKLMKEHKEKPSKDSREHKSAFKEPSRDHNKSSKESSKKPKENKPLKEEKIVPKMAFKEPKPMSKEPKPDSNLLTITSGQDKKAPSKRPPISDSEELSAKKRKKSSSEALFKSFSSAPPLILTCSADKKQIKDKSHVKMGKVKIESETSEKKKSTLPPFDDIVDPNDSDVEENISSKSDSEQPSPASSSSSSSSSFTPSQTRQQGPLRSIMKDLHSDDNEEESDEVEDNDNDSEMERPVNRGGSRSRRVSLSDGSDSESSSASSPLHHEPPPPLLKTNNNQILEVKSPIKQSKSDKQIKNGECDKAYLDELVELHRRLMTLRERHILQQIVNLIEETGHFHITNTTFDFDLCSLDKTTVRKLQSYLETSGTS
S100A4 inh HTS: inhibitors of S100A4-myosin IIA peptide binding, primary screen, biochemical, fluorescence polarization, TAMRA-MyoIIA peptide; 360,000 compounds, 0.14% hits; AID 652163, 2013; inhibition, % at 10.7 µM;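 active = mean inhibition of at least 70% across replicates, with every replicate also reaching that level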
Target sequence (P26447 whole entry, looked up): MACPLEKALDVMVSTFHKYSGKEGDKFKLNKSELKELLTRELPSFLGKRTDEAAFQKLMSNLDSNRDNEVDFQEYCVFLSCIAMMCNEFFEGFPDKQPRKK
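Material: S100A4 monomer protein / Buffer or medium: 50 mM HEPES pH 7.2, 10 mM CaCl2, 100 mM KCl / Times: 5 min incubation before reading / Benchmarks: neutral control DMSO, positive control TFP / Reagent: labelled myosin peptide probe, 5 nM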
Cneo AK release: Cryptococcus neoformans cell lysis inducers, primary screen, AK release luminescence, single concentration; 360,000 compounds, 0.2% hits; lysis activity, % at 15 µM; C. neoformans lysis, adenylate kinase release luminescence, 4 h; normalised: neutral wells 0, clomiphene wells 100;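 active = mean lysis activity across replicates of at least 80%, whatever share of replicates individually reach that level; inactive = mean lysis activity below 80%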
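Test system: log-phase Cryptococcus neoformans yeast cells; Quantity: yeast cell density of 5 × 10^6 cells/mL; Buffer or medium: YPD; Doses: single compound concentration per well; Timing: 4 h at 37 °C static, read 1 h later; Measured by: AK luminescence; Read-out basis: lysis from increased AK signal; Control set: Clomiphene as positive control.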
DENV2 CPE rescue: inhibitors of DENV2 cytopathic effect, primary screen, cell-based, plate reader, single concentration. DENV2-infected cells, cytopathic effect rescue. 350,000 compounds, 1.7% hits. AID 651640, 2012. CPE inhibition, % at 9.99 µM; in the data active = CPE inhibition above about 20%, passing the limit was not always enough; tested in BHK-21 cells;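 note: 0% = median of neutral control wells and 100% = median of positive control wells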
Starred values were filed as active, the others as inactive; ? = inconclusive; / = not tested or not shown; ! = not confirmed by another sample.

SMILES | rRNA inh HTS | PfHsp90 yeast 2 | AF4-AF9 inh | S100A4 inh HTS | Cneo AK release | DENV2 CPE rescue
Cc1cc(/C=N/n2cnnc2)c(C)n1-c1ccc(OCc2ccccc2F)cc1 | -43* | -45 | 17 | 2 | -5 | 11
Cc1cc(C(=O)COC(=O)c2ccc[nH]c2=O)c(C)n1-c1ccccc1F | 1 | 22 | -9 | -1 | / | 9
COc1ccc2c3c([nH]c2c1)[C@@H](CO)N(C(=O)Nc1ccc(F)cc1)CC31CN(Cc2ccccc2OC)C1 | -59 | / | 51* | / | / | 5
CC(=O)N(C)C[C@H]1Oc2ncc(C#Cc3ccccc3)cc2C(=O)N([C@H](C)CO)C[C@H]1C | 2 | / | -3 | 2 | 0 | 48*
C[C@H]1CN([C@@H](C)CO)C(=O)Cc2cc(N(C)C)ccc2O[C@@H]1CN(C)CC1CC1 | 2 | / | -2 | 5 | -2 | ?
CCn1c(SCC(=O)N2CCCCC2)nc2c(c1=O)SCC2 | 6 | -1 | -1 | -25 | 3 | -3
OC[C@@H]1[C@H](c2ccc(-c3ccccc3F)cc2)[C@H]2CN(Cc3cncnc3)CCCCN12 | 3 | / | -2 | 52 | 0 | ?
CCOC(=O)Nc1cc(C(=O)OC)ccc1C | 4 | 7 | / | 4 | / | /
C[C@H]1CN([C@@H](C)CO)C(=O)Cc2cc(NS(=O)(=O)c3cn(C)cn3)ccc2O[C@@H]1CN(C)Cc1ccc(Oc2ccccc2)cc1 | 4 | / | 4 | 2 | 110* | 0
C=CCn1c(CCSCc2ccc(OC)c(C)c2)n[nH]c1=S | -19* | -15 | -10 | 2 | 2 | 0
CCSc1nnc(CSc2ncccn2)n1C | 15 | 12 | -1 | -7 | / | 1
O=C(c1ccccc1)N1CC2(C1)[C@H](c1ccccc1)[C@@H](CO)N2Cc1ccccn1 | -1 | / | -4 | 107* | / | 11
CN1c2ccc(-c3cccc(F)c3)cc2[C@H]2[C@H](CCN2C(=O)Cc2cccnc2)[C@H]1CO | -16 | / | / | / | -3 | 113*
CCCNC(=O)C[C@@H]1CC[C@H]2[C@H](COc3ccc(NC(=O)CC)cc3C(=O)N2C)O1 | 3 | / | 0 | 10 | -1 | -5
CCNC(=O)Nc1ccc2c(c1)C(=O)N(C)[C@@H]1CC[C@H](CC(=O)NCC3CC3)O[C@H]1CO2 | 1 | / | / | / | -4 | 5
C[C@H]1CN([C@@H](C)CO)S(=O)(=O)c2ccc(C3=CCCC3)cc2O[C@H]1CN(C)S(=O)(=O)c1cn(C)cn1 | 4 | / | -1 | -17 | -2 | 6
CC1CCN(c2nc(/C=C/c3ccccc3)nc3ccccc23)CC1 | -19 | 8 | 32* | -4 | / | ?
C[C@H]1CN([C@@H](C)CO)C(=O)c2cc(-c3ccc(C#N)cc3)cnc2O[C@@H]1CN(C)Cc1cncnc1 | -2 | / | 0 | -21 | -1 | 13
CNC[C@H]1Oc2c(NS(=O)(=O)c3ccc(Cl)cc3)cccc2C(=O)N([C@@H](C)CO)C[C@@H]1C | 3 | / | -4 | 12 | 14 | 94*
COc1ccc(NC(=O)N(C)C[C@@H]2Oc3ccc(NS(=O)(=O)c4ccccc4)cc3C(=O)N([C@@H](C)CO)C[C@H]2C)cc1 | 2 | / | -1 | -7 | 1 | 15
CCC1=C(OC(=O)N(CC)CC)N2C(=O)OC(=NCCc3c[nH]c4ccccc34)[C@]2(C)[C@H]2C1=CC[C@H]1C(=O)NC(=O)[C@H]12 | 0 | -5 | / | 1 | -2 | 27*
Cc1ccc(Cn2c(=S)[nH]c3ccccc3c2=O)cc1 | 6 | -25 | -2 | -3 | 1 | -5
COC(=O)Cn1c(C)nc([N+](=O)[O-])c1Br | 11 | / | 2 | 23 | -4 | -15
CCc1c(C(=O)Nc2cc(C(=O)OC)ccc2C)csc1C | 5 | -3 | -1 | 9 | 0 | 88*
C[C@H](CO)N1C[C@H](C)[C@H](CN(C)CC2CCOCC2)Oc2ncc(C#Cc3ccncc3)cc2C1=O | / | / | -14 | 23 | 42 | -9
O=C(C[C@@H]1C[C@H]2c3cc(NC(=O)NC4CCCC4)ccc3O[C@H]2[C@@H](CO)O1)NCc1ccncc1 | 2 | / | -4 | 9 | 18 | 0
N#Cc1ccc(-c2ccc3c(c2)[C@@H]2[C@@H](CCN2S(=O)(=O)c2cccc(F)c2)[C@H](CO)N3)cc1 | -9 | / | -4 | 1 | -9 | 34*
CC1(C(=O)NCc2cc(F)cc(C(F)(F)F)c2)C=CC2(CCCCC2)N1C(=O)c1ccccc1 (configuration not stated) | 5 | -13 | -4 | 1 | -1 | 100*
[O-][n+]1cccc2c(Br)cc(Br)c(O)c21 | -55 | 107* | 7 | -8 | -1 | 2
COc1ccc(NC(=O)N2CCCCN3[C@H](CO)[C@H](c4ccc(C#Cc5ccccc5)cc4)[C@H]3C2)cc1 | / | / | 8 | -3 | 7 | 7
